Source: PubChem BioAssay (several laboratories)
An excerpt weighted towards active compounds, which were near 2.7% of everything screened.
RAM network inh: blocks the yeast RAM network; S. cerevisiae dse1pr::URA3 reporter, 5-FOA growth OD615, 2 d; analog-sensitive cbk1-as2 kinase mutant strain; inhibition, % at 50 µM; 190,000 compounds, 1.8% hits; AID 868;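 active = inhibition above a set limit, 3 SD over mean compound inhibition, cut at about 8.4% in these data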;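 note: 0% = DMSO-only wells with no growth and 100% = 10 µM 1-NA-PP1 full growth; inhibition rescues growth on 5-FOA so higher OD means more RAM inhibition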
sdo1 growth: restores growth of sdo1-depleted yeast. S. cerevisiae sdo1-depleted JHY4D growth rescue, OD600 30 h; active compounds read high; pdr5 snq2 efflux-pump mutant strain. z-score at 10 µM. 140,000 compounds, 0.21% hits;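 active = z-score above 3 at both the 24 hr and the 30 hr optical density reads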;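 note: z-score against mean and SD of all compound wells on the same plate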
BB579 growth dn: reduces growth of yeast BB579 in restrictive medium; S. cerevisiae BB579 growth, OD615, 48 h; inhibition, % at 10 µM; 140,000 compounds, 0.51% hits; AID 804;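 active = inhibition above a set limit, 3 SD over the mean compound inhibition, cut at about 44% in these data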
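System: Saccharomyces cerevisiae DeaD strain BB579, replicative lifespan model yeast | Buffer or medium: Restrictive glucose-based CSMM-D medium | Times: 4 h preincubation and 48 h exposure at 30 °C | Detection: OD615 turbidity measurement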
Yeast life ext: yeast lifespan extension. S. cerevisiae growth with nicotinamide, OD615; deaD strain in restrictive glucose medium. inhibition of the nicotinamide effect, % at 10 µM. 130,000 compounds, 0.68% hits;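 active = inhibition above a set limit, placed 3 SD over the median of all compounds, cut at about 26% in these data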;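 note: 0% = nicotinamide-treated wells and 100% = cells grown without nicotinamide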
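assay system = DeaD-strain S. cerevisiae | buffer or medium = restrictive glucose medium | reagent = 1.5 mM nicotinamide | compound = 10 µM single point, 0.25% DMSO | incubation = 48 h compound exposure at 30 °C, humidified | signal = OD615 measurement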
sdo1 rescue conf: confirmation of growth rescue in SDO1-depleted yeast, bone marrow failure | OD recovery (test concentration not listed) | shares compounds with sdo1 growth | 440 compounds, 44% hits | S. cerevisiae JHY4D (SDO1-depleted) growth rescue, OD600, 30 h; active compounds read high; efflux-deficient strain, SNQ2 and PDR5 mutated;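 active = yeast growth recovered at 30 hours, either rising with dose fitted slope above 0.001 or with average optical density gain above 0.07, some results past the limit were not filed as active; inactive = growth falling with dose or no effect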;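 note: gain in OD600 from 0 h to 30 h averaged across all seven doses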
* = called active by the depositor; . = no result given.

SMILES	RAM network inh	sdo1 growth	BB579 growth dn	Yeast life ext	sdo1 rescue conf
Cc1c(C(=O)NC2CCCc3ccccc32)oc2ccc(S(=O)(=O)N3CCCCC3)cc12 (stereo not drawn)	5.5	9.35*	-11.3	-0.9	0.0924*
CCCCCCCC(=O)N/N=C(\C)c1ccc(O)cc1O	-1.4	-1.03	-10.8	-1.2	.
Cc1ccc(-c2noc(CCC(=O)NCCN3CCOCC3)n2)cc1	1.8	2.36	-27.7	-6.7	0.0742*
CCOC(=O)c1c(NC(=S)Nc2ccc(C)cc2)sc2c1CCC2	6.2	2.72	-9.9	3.8	0.0876*
Cc1cc(C(=O)Nc2c[nH]c(=O)[nH]c2=O)ccc1[N+](=O)[O-]	2.7	.	.	.	.
CCOc1ccc(CCN2C(=O)C3C4C=CC(C4)C3C2=O)cc1OCC (stereo not drawn)	0.9	0.85	23.6	-7.5	0.0694
CN(c1ccccc1C(=O)N1CCN(Cc2ccc3c(c2)OCO3)CC1)S(C)(=O)=O	-0.4	.	.	.	.
Cc1ccc(NC(=O)c2cc(S(=O)(=O)NCCc3ccccc3)ccc2F)cc1Cl	5.5	-0.89	-33.7	0.9	.
CCCCC(=O)Nc1cc(NC(=O)CC)ccc1Cl	-0.4	3.4*	-25.5	-10.0	0.0451
CC(C)NC(=O)c1ccccc1NC(=O)CN(c1ccc2c(c1)OCO2)S(C)(=O)=O	-0.1	3.07*	-29.3	-7.5	0.068
Cc1ccc(COc2ccsc2C(=O)NNC(N)=S)cc1	3.4	.	.	.	.
COc1ccccc1OCC(=O)NNC(=O)c1ccoc1C	1.6	5.12*	-6.8	4.3	0.0338
Cc1ccccc1NC(NC(=O)OCCn1c([N+](=O)[O-])cnc1C)C(Cl)(Cl)Cl (stereo not drawn)	3.9	8.32*	-19.4	-3.0	0.104*
CNC(=O)c1c(NC(=O)c2nc3ccccc3s2)sc2c1CCC2	3.3	-0.25	-22.1	-6.8	0.0382
COc1ccc(NC(=O)c2ccc(-n3cccn3)nc2)cc1	2.7	0.85	-39.0	-6.2	0.0978
COc1ccc(NC(=O)CSc2nnc(CN3CCOCC3)n2-c2ccccc2)cc1Cl	-0.6	3.52*	-10.7	-14.8	0.0686
Cc1cc2cc3c(cc2nc1SCC(=O)OC(C)C)OCCO3	3.4	3.14*	5.2	-22.8	0.0418
Cc1c(/C=N\NC(=O)c2cccc(F)c2)cnn1C	0.7	3.34*	-27.9	7.5	0.0956*
CCOC(=O)CNC(=O)c1cc(-c2ccccn2)nc2c(C)c(Cl)ccc12	1.1	.	.	.	.
COc1cccc(CN2CCNC(=O)C2CC(=O)N(Cc2cnn(C)c2)C(C)C)c1 (stereo not drawn)	0.0	.	.	.	.
COC(=O)C1=C(C)NC(C)=C(C(=O)OC)C1c1ccc2ccccc2n1	0.3	1.13	-62.9	3.0	.
CNC(=O)N(C1=NCCCCC1)c1ccc(Br)cc1	1.9	-0.59	-23.8	16.0	.
COC(=O)COc1ccc2c(-c3ccc(OC)cc3)cc(=O)oc2c1	5.3	-0.39	-61.2	-6.6	.
CN(C(=O)COC(=O)c1cc(S(=O)(=O)N2CCOCC2)c(Cl)cc1Cl)C1CCS(=O)(=O)C1 (stereo not drawn)	-0.1	.	.	.	.
Cc1cnc(C(=O)OCC(=O)N(Cc2ccccc2)C(C)C)cn1	0.2	.	.	.	.
SMILES	RAM network inh	sdo1 growth	BB579 growth dn	Yeast life ext	sdo1 rescue conf
O=C(CCc1nnc(Cc2ccc(-c3ccccc3)cc2)o1)NCCc1cccnc1	-0.2	.	.	.	.
CCCCCCCC(=O)NC(Nc1ccc(S(N)(=O)=O)cc1)C(Cl)(Cl)Cl (stereo not drawn)	-0.7	3.12*	-2.2	-15.9	0.104*
O=[N+]([O-])c1c(NCCO)cc(N2CCC3(CC2)OCCO3)c2nonc12	2.1	-1.6	-15.5	-3.5	.
C/C(=N\NC(=O)CSCc1ccccc1Cl)c1cc(O)ccc1O	-0.9	.	.	.	.
O=C(NCc1ccccc1)c1c(O)c2cccc3c2n(c1=O)CCC3	1.2	-0.89	-43.1	11.4	.
Cc1nn(Cc2ccc(Cl)cc2)c(C)c1NC(=O)CSc1n[nH]c(C)c1[N+](=O)[O-]	1.3	12.3*	-32.9	-0.8	0.0604*
CCCCCCOC1(c2ccccc2)OC(=O)c2ccccc21 (stereo not drawn)	0.6	-0.6	-23.6	-2.9	.
CC(C)NC(=O)C1CCCN(S(C)(=O)=O)C1 (stereo not drawn)	4.3	2.09	-37.4	-12.3	0.066
Cc1cc(NC(=O)CSc2nc3c(c(-c4cccnc4)c2C#N)CCC3)no1	4.2	0.09	-44.6	-11.4	0.069
COC(=O)c1ccccc1NC(=O)C(=O)NCc1ccncc1	0.2	.	.	.	.
